ChEMBL document CHEMBL1121835, “Synthesis and anxiolytic activity of 6-(substituted-phenyl)-1,2,4-triazolo[4,3-b]pyridazines” (J Med Chem, 1981)
The source made the active and inactive calls. The calls are words filed in the database; no cut-off is given here.

Columns and labels:
[1] = biological target: T1, GABA-A receptor; anion channel (Rattus norvegicus) (UniProt O09028+P15431+P18506+P18508+P19969+P20236+P23574+P23576+P28471+P28473+P30191+P62813+P63079+P63138+Q91ZM7+Q9ES14); test: In vitro inhibition of [3H]diazepam binding towards Benzodiazepine receptor at 1 uM; type: protein-complex assay
[2] = system: Rattus norvegicus; test: Compound was evaluated for anxiolytic activity for protection against pentylenetetrazole-induced convulsions; No activity at 50 mg/Kg; type: functional, organism-based
How it was run: (§1)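 Rats in groups of 10, food-deprived 24 h, given 4–6 graded doses of compound orally (or ip where noted). PTZ at 23 mg/kg was injected iv into the caudal vein 60 min later. Protection meant no clonic seizure lasting at least 5 s. The number protected was counted and the ED50 estimated.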

[3] = species: Rattus norvegicus; test: Anxiolytic activity for protection against pentylenetetrazole-induced convulsions.; type: functional, organism-based; how it was run: as §1
[4] = species: Rattus norvegicus; test: Average reduction in blood pressure over control (4 rats) at 2 hr in spontaneous hypertensive rats; type: functional
How it was run: (§2)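 Conscious cannulated male Okamoto SH rats, 300–350 g, dosed po with vehicle (2% boiled starch) or compound at 1, 5, 10 and 25 mg/kg. A second po dose was given 20 h later, and pressure was recorded continuously for 4 h. The value is the mean reduction against controls at 2 and 4 h, n = 4.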

[5] = species: Rattus norvegicus; test: Average reduction in blood pressure over control (4 rats) at 4 hr in spontaneous hypertensive rats; type: functional; how it was run: as §2
[6] = species: Rattus norvegicus; test: Anxiolytic activity for protection against pentylenetetrazole-induced convulsions in experiment 1; type: functional; conditions: Rattus norvegicus; read-out: ED50; how it was run: as §1
[7] = species: Rattus norvegicus; test: Anxiolytic activity for protection against pentylenetetrazole-induced convulsions in experiment 2; type: functional; how it was run: as §1
[8] = system: Rattus norvegicus; test: Hypotensive activity in saline-loaded spontaneously hypertensive rats following 100 mg/kg p.o. administration.; type: functional; design: unit not given beside the values; conditions: route oral
How it was run: (§3)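 Male Okamoto SH rats, about 300 g, gavaged with compound suspended in 2% boiled starch, with 0.9% NaCl loading at 25 mL/kg, at 0 h. An identical dose without saline followed at 24 h. Mean arterial pressure was taken by iliac artery puncture under local lidocaine at 28 h. Values are from one to three rats.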

[9] = system: Rattus norvegicus; test: Hypotensive activity evaluated as mean arterial blood pressure (MABP) in saline-loaded spontaneously hypertensive rats dosed (per oral) at 25 mg/kg; type: functional; how it was run: as §3
[10] = biological target: GABA-A receptor; anion channel; test: In vitro for inhibition of [3H]diazepam towards Benzodiazepine receptor from rat; type: protein-complex assay
How it was run: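 Rat frontal cortex homogenized in ice-cold 0.32 M sucrose; crude P2 synaptosomal fraction resuspended in 50 mM Tris-HCl pH 7.4. IC50 read graphically from % inhibition vs log concentration plots.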

[11] = species: Rattus norvegicus; test: Compound was evaluated for anxiolytic activity for protection against pentylenetetrazole-induced convulsions in experiment 2; type: functional; how it was run: as §1
[12] = system: Rattus norvegicus; test: In vivo protection against pentylenetetrazole-induced convulsions in the rat.; type: functional; how it was run: as §1
[13] = system: Rattus norvegicus; test: Compound was evaluated for anxiolytic activity for protection against pentylenetetrazole-induced convulsions; No activity at 50 mg/kg; type: functional, organism-based; design: dose 50 mg/kg; how it was run: as §1
[14] = system: Rattus norvegicus; test: Compound was evaluated for anxiolytic activity for protection against pentylenetetrazole-induced convulsions; no activity at 50 mg/kg; type: functional, organism-based; design: dose 50 mg/kg; how it was run: as §1
[15] = biological target: T1, GABA-A receptor; anion channel (Rattus norvegicus); test: In vitro percent inhibition of [3H]diazepam binding to rat GABA-A benzodiazepine receptor at 1 uM; type: protein-complex assay

Row | Structure (SMILES) | inhibition [1] [%] | MABP [8] | ED50 [12] [mg/kg] | also measured
1 | Cc1cc(-c2cccc(C(F)(F)F)c2)nn2c(C)nnc12 | < 10 | – | – | ED50 [2]: inactive
2 | COc1ccc(-c2ccc3nnc(C)n3n2)cc1 | – | – | – | ED50 [3]: inactive
3 | Clc1ccc(-c2ccc3nncn3n2)cc1 | < 10 | 110 | – | BP [4]: -15 mmHg; BP [5]: -17 mmHg; ED50 [6]: 5.3 mg/kg; ED50 [7]: 9.8 mg/kg; MABP [9]: 136
4 | FC(F)(F)c1cccc(-c2ccc3nncn3n2)c1 | 55 | 90 | – | IC50 [10]: 0.905 µM; ED50 [6]: 4.5 mg/kg; MABP [9]: 117; ED50 [11]: 2.5 mg/kg
5 | COCc1nnc2ccc(-c3cccc(C(F)(F)F)c3)nn12 | 23 | – | 6.4 | –
6 | Cc1cc2nncn2nc1-c1cccc(C(F)(F)F)c1 | 21 | – | 12.9 | –
7 | Clc1ccccc1-c1ccc2nncn2n1 | – | 127 | 18 | –
8 | Fc1cccc(-c2ccc3nncn3n2)c1 | – | – | 5.5 | –
9 | Cc1nnc2ccc(-c3ccc(Cl)c(Cl)c3)nn12 | – | – | – | ED50 [3]: inactive
10 | Clc1ccc(-c2ccc3nnc(-c4ccccc4)n3n2)cc1 | – | – | – | ED50 [3]: inactive
11 | Cc1nnc2ccc(-c3ccccc3F)nn12 | 37 | – | 10.4 | IC50 [10]: 7.45 µM
12 | c1ccc(Cc2nnc3ccc(-c4ccccc4)nn23)cc1 | – | – | – | ED50 [3]: inactive
13 | Cc1cc2nncn2nc1-c1cccc(F)c1 | – | 142 | – | ED50 [3]: inactive
14 | CCc1nnc2ccc(-c3ccccc3)nn12 | – | – | – | ED50 [13]: inactive
15 | Clc1cccc(-c2ccc3nncn3n2)c1 | 30 | – | 8.2 | IC50 [10]: 2.25 µM
16 | Cc1nnc2ccc(-c3ccc(Cl)cc3)nn12 | 28 | – | – | ED50 [6]: 9.9 mg/kg; ED50 [7]: 10 mg/kg
17 | Cc1cccc(-c2ccc3nnc(C(F)(F)F)n3n2)c1 | – | – | – | ED50 [2]: inactive
18 | CN1C(=O)CN=C(c2ccccc2)c2cc(Cl)ccc21 [DIAZEPAM] | – | – | 1.8 | –
19 | Cc1cc2nnc(C)n2nc1-c1cccc(F)c1 | < 10 | – | – | ED50 [3]: inactive
20 | CNC1=Nc2ccc(Cl)cc2C(c2ccccc2)=[N+]([O-])C1 [CHLORDIAZEPOXIDE] | 75 | – | 1.7 | IC50 [10]: 0.248 µM
21 | Clc1ccc(-c2ccc3nncn3n2)cc1Cl | – | – | – | ED50 [3]: inactive
22 | CCc1nnc2ccc(-c3ccc(C(F)(F)F)cc3)nn12 | – | 129 | ~50 | MABP [9]: 157
23 | Fc1ccccc1-c1ccc2nncn2n1 | 16 | 112 | 17 | –
24 | Cc1cc(-c2cccc(C(F)(F)F)c2)nn2cnnc12 | < 10 | 102 | – | EC50 [14]: Not Active
25 | Cc1cc2nncn2nc1-c1cccc(C#N)c1 | – | 88 | 34 | MABP [9]: 135
26 | Cl.Clc1cccc(Cl)c1NC1=NCCN1 [CLONIDINE HYDROCHLORIDE] | – | 102 | – | –
27 | CCCc1nnc2ccc(-c3cccc(C(F)(F)F)c3)nn12 | – | 112 | – | ED50 [3]: inactive; MABP [9]: 165
28 | COCc1nnc2ccc(-c3ccccc3)nn12 | < 10 | – | – | ED50 [6]: 9.5 mg/kg; ED50 [7]: 6.4 mg/kg
29 | O=[N+]([O-])c1cccc(-c2ccc3nncn3n2)c1 | – | – | 22 | –
30 | ClCc1nnc2ccc(-c3ccccc3)nn12 | 45 | – | – | inhibition [15]: 47%; ED50 [2]: inactive
